From ChEMBL document CHEMBL4828728, “Antiplasmodial 2-thiophenoxy-3-trichloromethyl quinoxalines target the apicoplast of Plasmodium falciparum” (Eur J Med Chem, 2021)
Active and inactive are the calls of the source. The calls are words filed in the database; no cut-off is given here.

How the values were obtained:
[1] = Cytotoxicity against human HepG2 cells assessed as reduction in cell viability measured after 72 hrs by MTT assay; assay type: cell-based
Summary of the method: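 HepG2 in MEM with 10% FBS, 5×10³ cells/well; 24 h attachment, then serial dilutions (DMSO <0.5% final) for 72 h at 37 °C, wells checked for precipitate. MTT 0.5 mg/mL for 2 h, formazan in DMSO, A570 with 630 nm reference. Viability versus untreated; doxorubicin positive control; CC50 from dose-response curve, triplicates, mean of three independent experiments.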

[2] = Aqueous solubility of the compound; assay type: physicochemical; conditions: buffer
[3] = system: Plasmodium falciparum; experiment: Antiplasmodial activity against multidrug-resistant Plasmodium falciparum K1 infected in human erythrocytes assessed as reduction in parasite growth incubated for 72 hrs by SYBR green I fluorescence based assay; assay type: functional, organism-based; conditions: K1, Erythrocyte
[4] = Selectivity index, ratio of CC50 for cytotoxicity against human HepG2 cells to EC50 for antiplasmodial activity against multidrug-resistant Plasmodium falciparum K1 infected in human erythrocytes; assay type: toxicity, cell-based; conditions: read-out: Ratio CC50/EC50
[5] = system: Plasmodium falciparum; experiment: Inhibition of apicoplast biogenesis in Plasmodium falciparum 3D7 assessed as loss of apicoplast at 0.3 uM measured after 48 hrs by DAPI/TPT staining based epifluorescence microscopic analysis; assay type: functional, organism-based
Summary of the method: (§1)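 Sorbitol-synchronized (5%) 3D7 blood-stage cultures expressing HA-tagged TPT, grown in RPMI-HEPES with 5% AlbuMAX II, 2% hematocrit, 1% O2/5% CO2, 37 °C; exposed 48 h to 0.3 μM or DMSO. Fixed in 4% PFA/0.0075% glutaraldehyde, Triton-permeabilized, stained with anti-HA plus Alexa 488 secondary and DAPI; imaged by epifluorescence with DIC.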

[6] = system: Plasmodium falciparum; experiment: Inhibition of apicoplast development in Plasmodium falciparum 3D7 assessed as reduction in parasite growth at 0.3 uM measured during 48 hrs of first cycle of parasite development by SYBR green I based fluorescence assay; assay type: functional, organism-based
Summary of the method: (§2)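 3D7 cultures held at 0.3 μM or DMSO across three 48 h cycles, diluted 1/10 each cycle. At 48, 96 and 144 h, aliquots were lysed in SYBR Green I buffer (Tris pH 7.5, EDTA, saponin, Triton X-100) for 1 h at room temperature in the dark. Fluorescence read at 485/538 nm; growth expressed as treated/untreated ratio, n=3, SD.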

[7] = system: Plasmodium falciparum; experiment: Antiplasmodial activity against Plasmodium falciparum NF135 sporozoites infected in human hepatocytes assessed as reduction in parasite size without affecting parasite number incubated for 3 hrs with daily replacement of fresh medium containing compound until day 6 post infection by fluorescence microscopic analysis; assay type: functional, organism-based; conditions: Hepatocyte, time 6.0 day
Summary of the method: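 Cryopreserved primary human hepatocytes seeded at 80,000/well on collagen I in supplemented William's E, then infected with 30,000 NF135 sporozoites/well from A. stephensi salivary glands. Plates centrifuged 10 min, serial drug dilutions added at infection, washed at 3 h, drug medium renewed daily. Fixed day 6 in 4% PFA, EEFs stained with anti-HSP70 plus DAPI, counted by fluorescence microscopy or high-content imaging.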

[8] = Cytotoxicity against CHO cells assessed as reduction in cell viability measured after 24 hrs by MTT assay; assay type: cell-based, Cricetulus griseus; conditions: chinese hamster
Summary of the method: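 CHO cells grown in RPMI with 10% FBS; 5×10³ cells/well, 24 h attachment, then compound dilutions (DMSO <0.5% final) for 24 h at 37 °C. Precipitate check, MTT 0.5 mg/mL 2 h, DMSO solubilization, A570/630. Percent viability against untreated; doxorubicin control; CC50 from dose-response, triplicates, mean of three independent experiments.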

[9] = Genotoxicity in human HepG2 cells assessed as induction of alkali labile sites at 28 uM measured after 2 to 72 hrs by alkali comet assay; assay type: cell-based; conditions: hepg2, 28 µM, time 2-72 hrs
Summary of the method: (§3)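 HepG2 (passage 11-15, EMEM with 10% FBS) exposed to 5.6 or 28 μM for 2 h or 72 h; vehicle 0.5% DMSO; 1 mM MMS 2 h positive control. Alkaline comet: lysis pH 10 at 4 °C 1 h, unwinding 40 min at pH >13, electrophoresis 1 V/cm 20 min. DAPI staining, % tail DNA; median of 50 comets per duplicate gel, mean of three experiments ±SD.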

[10] = system: Plasmodium falciparum; experiment: Inhibition of apicoplast development in hepatic stage of Plasmodium falciparum NF135 infected in human hepatocytes assessed as proportion of schizonts with partial and complete alteration of apicoplast signal at 30 uM incubated for 3 hrs with daily replacement of fresh medium containing compound until day 6 post infection by confocal microscopy; assay type: functional; set-up: scale not given: the % may be the effect or the level left; conditions: time 6 day
Summary of the method: (§4)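 Primary human hepatocytes infected with NF135 sporozoites (30,000/well), drug present from infection, washed at 3 h and renewed daily until fixing at day 6 (4% PFA). Apicoplast stained with anti-ACP antibody, parasites with anti-HSP70, DNA with DAPI, imaged by confocal microscopy. 100 parasites scored as normal or partially/completely altered apicoplast, given as percentage distribution.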

[11] = system: Plasmodium falciparum; experiment: Inhibition of apicoplast development in hepatic stage of Plasmodium falciparum NF135 infected in human hepatocytes assessed as condensation of apicoplast protein ACP signal incubated for 3 hrs with daily replacement of fresh medium containing compound until day 6 post infection by confocal microscopy; assay type: functional, organism-based; conditions: time 6.0 day; summary of the method: as §4
[12] = Genotoxicity in human HepG2 cells assessed as induction of alkali labile sites at 5.6 uM measured after 2 to 72 hrs by alkali comet assay; assay type: cell-based; conditions: hepg2, 5.6 µM, time 2-72 hrs; summary of the method: as §3
[13] = Genotoxicity in human HepG2 cells assessed as induction of DNA strand breaks at 28 uM measured after 2 to 72 hrs by alkali comet assay; assay type: cell-based; conditions: hepg2, 28 µM, time 2-72 hrs; summary of the method: as §3
[14] = Cytotoxicity against African green monkey Vero cells assessed as reduction in cell viability measured after 48 hrs by MTT assay; assay type: cell-based; conditions: chlorocebus sabaeus
Summary of the method: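 Vero cells in MEM with 10% FBS; 5×10³ cells/well, 24 h attachment, then compound dilutions (DMSO <0.5% final) for 48 h at 37 °C. Precipitate check, MTT 0.5 mg/mL 2 h, DMSO solubilization, A570/630. Viability relative to untreated; doxorubicin control; CC50 from dose-response, triplicates, mean of three independent experiments.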

[15] = system: Plasmodium falciparum; experiment: Inhibition of apicoplast biogenesis in Plasmodium falciparum 3D7 assessed as reduction in apicoplast development, elongation and branching at 0.3 uM measured after 48 hrs by DAPI/TPT staining based epifluorescence microscopic analysis; assay type: functional, organism-based; summary of the method: as §1
[16] = system: Plasmodium falciparum; experiment: Antiplasmodial activity against Plasmodium falciparum 3D7 assessed as reduction in parasite development by measuring enriched culture in mid trophozite parasites at 0.3 uM measured after 48 hrs by DAPI/TPT staining based epifluorescence microscopic analysis; assay type: functional, organism-based; summary of the method: as §1
[17] = Toxicity in human hepatocytes assessed as reduction in nuclei number up to 30 uM by microscopic analysis; assay type: cell-based, Hepatocyte
Summary of the method: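 Cryopreserved primary human hepatocytes, 80,000 per collagen-coated well in William's E medium, inoculated with 30,000 NF135 sporozoites/well and centrifuged. Serial drug dilutions added with sporozoites, renewed daily until 4% PFA fixation at day 6. Stained with anti-HSP70 and DAPI; hepatocyte nuclei counted across scanned microscopic fields, treated versus control.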

[18] = Genotoxicity in human HepG2 cells assessed as induction of DNA strand breaks at 5.6 uM measured after 2 to 72 hrs by alkali comet assay; assay type: cell-based; conditions: hepg2, 5.6 µM, time 2-72 hrs; summary of the method: as §3
[19] = system: Plasmodium falciparum; experiment: Antiplasmodial activity against Plasmodium falciparum 3D7 assessed as reduction in parasite development by measuring defect in parasite replication at 0.3 uM measured after 48 hrs by DAPI/TPT staining based epifluorescence microscopic analysis; assay type: functional, organism-based; summary of the method: as §1
[20] = system: Plasmodium falciparum; experiment: Inhibition of apicoplast development in Plasmodium falciparum 3D7 assessed as delayed death phenotype at 0.3 uM measured during 48 hrs of three cycles of parasite development by SYBR green I based fluorescence assay; assay type: functional, organism-based; summary of the method: as §2
[21] = system: Plasmodium falciparum; experiment: Antiplasmodial activity against Plasmodium falciparum 3D7; assay type: functional, organism-based
[22] = Aqueous solubility of the compound assessed as precipitation of the compound at >1.9 uM; assay type: physicochemical; conditions: buffer

Row | Structure (SMILES) | CC50 at 72 h [1] [µM] | solubility [2] | EC50 [3] [µM] | selectivity ratio [4] | further results
1 | Fc1ccccc1Sc1nc2ccccc2nc1C(Cl)(Cl)Cl | 40.5 | Soluble | 0.32 | 127 | –
2 | FC(F)(F)Oc1ccc(Sc2nc3ccccc3nc2C(Cl)(Cl)Cl)cc1 | 21 | Soluble | 0.36 | 58.3 | –
3 | COc1ccccc1Sc1nc2ccccc2nc1C(Cl)(Cl)Cl | 42.6 | Soluble | 0.74 | 56.8 | –
4 | Clc1ccc(Sc2nc3ccccc3nc2C(Cl)(Cl)Cl)cc1 | – | – | 0.5 | 77.2 | –
5 | COc1ccc(Cl)c(Sc2nc3ccccc3nc2C(Cl)(Cl)Cl)c1 | 58.4 | Soluble | 0.46 | 127 | –
6 | c1ccc(Sc2cnc3ccccc3n2)cc1 | > 50 | – | > 50 | – | –
7 | ClC(Cl)(Cl)c1nc2ccccc2nc1Sc1ccccc1 | 56 | Soluble | 0.32 | 175 | inhibition [5]: Active; Activity [6]: Active; Activity [7]: Dose-Dependent Effect; CC50 at 24 h [8]: 58.5 µM; Activity [9]: Non-Toxic; Activity [10]: 93%; inhibition [11]: Active; Activity [12]: Non-Toxic; Activity [13]: Non-Toxic; CC50 at 48 h [14]: 63.5 µM; inhibition [15]: Active; Activity [16]: Active; Activity [17]: Non-Toxic; Activity [18]: Non-Toxic; Activity [19]: Active; Activity [20]: Active
8 | Clc1cccc(Sc2nc3ccccc3nc2C(Cl)(Cl)Cl)c1 | 38.3 | Soluble | 0.41 | 93.4 | –
9 | Clc1ccccc1Sc1nc2ccccc2nc1C(Cl)(Cl)Cl | 36.9 | Soluble | 0.5 | 73.8 | –
10 | Cc1ccc(Sc2nc3ccccc3nc2C(Cl)(Cl)Cl)cc1 | 69.7 | Soluble | 1.5 | 46.5 | –
11 | Fc1ccc(Sc2nc3ccccc3nc2C(Cl)(Cl)Cl)cc1 | 30.8 | Soluble | 0.36 | 85.6 | –
12 | FC(F)(F)c1nc2ccccc2nc1Sc1ccccc1 | > 50 | – | > 50 | – | –
13 | O=C1C(O)=C([C@H]2CC[C@H](c3ccc(Cl)cc3)CC2)C(=O)c2ccccc21 [ATOVAQUONE] | > 15.6 | – | 0.001 | – | –
14 | Oc1cc(Cl)ccc1Oc1ccc(Cl)cc1Cl [TRICLOSAN] | – | – | – | – | EC50 [21]: 1.55 µM
15 | Clc1ccc(Sc2nc3ccccc3nc2C(Cl)(Cl)Cl)c(Cl)c1 | > 31.2 | Soluble | 0.9 | > 34.7 | –
16 | Cc1nc2ccccc2nc1Sc1ccccc1 | > 25 | – | > 50 | – | Activity [20]: inactive
17 | FC(F)(F)c1ccc(Sc2nc3ccccc3nc2C(Cl)(Cl)Cl)cc1 | 29.9 | Soluble | 0.5 | 59.8 | –
18 | COc1ccc(Sc2nc3ccccc3nc2C(Cl)(Cl)Cl)cc1 | > 1.9 | – | 0.65 | > 3 | solubility [22]: Insoluble
19 | Fc1cccc(Sc2nc3ccccc3nc2C(Cl)(Cl)Cl)c1 | 35.9 | Soluble | 0.31 | 116 | –
20 | ClC(Cl)(Cl)c1nc2ccccc2nc1Sc1ccc(Br)cc1 | 42.2 | Soluble | 0.46 | 93 | –
21 | CCN(CC)CCCC(C)Nc1ccnc2cc(Cl)ccc12 (stereo not given) [CHLOROQUINE] | – | – | 0.8 | – | –
22 | Clc1cccc(Sc2nc3ccccc3nc2C(Cl)(Cl)Cl)c1Cl | 34.6 | Soluble | 0.31 | 112 | –
23 | C[C@H]1c2cccc(O)c2C(=O)C2=C(O)[C@]3(O)C(=O)C(C(N)=O)=C(O)[C@@H](N(C)C)[C@@H]3[C@@H](O)[C@@H]21 [DOXYCYCLINE] | – | – | 6 | 3.3 | –
24 | O=[N+]([O-])c1ccc(Sc2nc3ccccc3nc2C(Cl)(Cl)Cl)cc1 | 19.9 | Soluble | 0.25 | 79.6 | –
